Measured values as given in PubChem BioAssay.
The source made the active and inactive calls. Rule as the data show it, unless noted: active = inhibition above about 30%; inactive = the rest.

Tests used:
[1] = target: Pantothenate synthetase (Mycobacterium tuberculosis (strain ATCC 25618 / H37Rv)) (UniProt P9WIL5); assay: Recombinant Mtb pantothenate synthetase (PanC) inhibitors, coupled enzyme, confirmatory (AID 375; call rule not given here;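 also: 0% = full reaction with vehicle and 100% = no enzyme background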); details: coupled enzyme assay; at 10 µM, stronger effect = higher value
[2] = SK-BR-3 cell growth inhibitors, pilot screen, 24 h, human (AID 572;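 active = viability at or below 10% of carrier control in both of two separate runs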;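 also: compound exposure lasted between 18 and 24 h rather than exactly 24 h; 100% = carrier-treated control wells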); details: SK-BR-3 viability, CellTiter-Glo luminescence, at 10 µM, stronger effect = lower value
[3] = HUVEC growth inhibition – cell-based, human, primary screen (AID 575;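 active = viability at or below 30% in both replicate assays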;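 also: 100% = median of untreated cell wells with 0.1% DMSO on each plate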); details: HUVEC proliferation, CellTiter-Glo luminescence, 72 h; at 10 µM; stronger effect = lower value
In short: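 material = primary HUVEC, no more than 12 passages | input = 1250 cells per well | controls = vehicle and MePR control wells | measured by = CTG luminescence | times = 72 h compound incubation | format = collagen-coated 384-well format | read-out = % viability vs DMSO wells | doses = single 10 µM dose, 0.1% DMSO, from 5x medium stock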

[4] = growth inhibitors of H69AR lung tumor, primary screen, human, duplicate replicates (AID 580;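 active = viability at or under a set limit in both replicates, limit being median viability minus 3 SD, cut at about 48% in these data, passing the limit was not always enough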;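 also: 100% = mean luminescence of untreated wells and 0% = no signal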); details: H69AR lung tumor cells viability, ATP luminescence, 72 h; at 10 µM; stronger effect = lower value
[5] = reversal of MRP1-mediated doxorubicin resistance, pilot screen, H69AR cells, doxorubicin co-treatment (AID 601;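 active = viability loss from added drug above about 55%, and viability with drug at most 40%, in both replicates, limit read from the data, passing the limit was not always enough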); details: CellTiter-Glo, 72 h, at 10 µM; for differential viability (reversal): stronger effect = higher value
[6] = 384-well plate pilot, post-Golgi transport modulator project, inhibition of yeast transport mutant growth (AID 636; in the data active = inhibition above about 31%); details: absorbance 615 nm, about 18 h, stronger effect = higher value
[7] = growth suppression of yeast trafficking mutant, preliminary HTS, modulators of trafficking downstream of Golgi apparatus project, 1536-format plate, OD 615 nm (AID 637); details: yeast transport mutant growth, absorbance 615 nm, 18 h; stronger effect = higher value
[8] = H69AR cells + 2 uM doxorubicin, measured here: viability with 2 uM doxorubicin, stronger effect = lower value
[9] = H69AR cells, compound alone cytotoxicity

Sequence of Pantothenate synthetase (Mycobacterium tuberculosis (strain ATCC 25618 / H37Rv)) (P9WIL5 whole entry, looked up): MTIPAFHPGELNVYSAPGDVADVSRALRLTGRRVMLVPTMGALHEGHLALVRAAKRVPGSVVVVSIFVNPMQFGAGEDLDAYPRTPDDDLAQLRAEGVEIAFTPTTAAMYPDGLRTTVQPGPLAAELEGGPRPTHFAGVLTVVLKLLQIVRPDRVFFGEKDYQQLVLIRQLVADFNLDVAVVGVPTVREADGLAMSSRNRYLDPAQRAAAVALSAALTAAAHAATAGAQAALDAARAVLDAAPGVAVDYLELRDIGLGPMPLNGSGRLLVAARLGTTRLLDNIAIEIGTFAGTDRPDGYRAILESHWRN

| SMILES | inhibition [1] | viability [2] | viability [3] | viability [4] | differential viability (reversal) ([5]; H69AR cells + 2 uM doxorubicin) | viability [5, 8] [%] | viability [5, 9] [%] | inhibition [6] | inhibition [7] |
| --- | --- | --- | --- | --- | --- | --- | --- | --- | --- |
| CCC(=NCC1CCCO1)c1c(O)n(Cc2ccccc2)c(=O)[nH]c1=O (stereo not given) | 0% (inactive) | 91% (inactive) | 107% (inactive) | 86.3% (inactive) | -0.335% (inactive) | 86.7 | 86.3 | -4.29% (inactive) | 1.48% (inactive) |
| Cc1ccc2nc(N3CCN(C)CC3)[nH]c2c1 | 0% (inactive) | 111% (inactive) | 90.4% (inactive) | 93.6% (inactive) | 2.07% (inactive) | 91.5 | 93.6 | 1.64% (inactive) | -1.13% (inactive) |
| CCCNS(=O)(=O)c1ccc(OCC(=O)N2CCN(Cc3ccccc3)CC2)cc1 | 0% (inactive) | 111% (inactive) | 86.6% (inactive) | 88.6% (inactive) | 0.375% (inactive) | 88.2 | 88.6 | -5.07% (inactive) | 5.97% (inactive) |
| CNP1(NC)=NC(C(F)(F)F)=NC(C(F)(F)F)=N1 | 3% (inactive) | 95% (inactive) | 124% (inactive) | 98.1% (inactive) | 6.97% (inactive) | 91.2 | 98.1 | -6.99% (inactive) | 4.36% (inactive) |
| NCC1(CC(=O)O)CCCCC1 | 3% (inactive) | 105% (inactive) | 101% (inactive) | 96.8% (inactive) | 7.93% (inactive) | 88.9 | 96.8 | -1.17% (inactive) | 2% (inactive) |
| CCOC(=O)C1SC2(C(F)F)CC1(O)c1c(c(OC)c3occc3c1OC)O2 (stereo not given) | 0% (inactive) | 91% (inactive) | 93.3% (inactive) | 104% (inactive) | 22.9% (inactive) | 80.9 | 104 | -4.73% (inactive) | 0.73% (inactive) |
| COc1ccc(CCn2c(O)c(C=NCc3cccnc3)c(=O)[nH]c2=O)cc1OC | 0% (inactive) | 63% (inactive) | 118% (inactive) | 95.4% (inactive) | 1.12% (inactive) | 94.3 | 95.4 | -4.67% (inactive) | 1.97% (inactive) |
| C#CCN(C)C(C)Cc1ccccc1 (stereo not given) | 5% (inactive) | 115% (inactive) | 88.3% (inactive) | 99.3% (inactive) | -5.18% (inactive) | 104 | 99.3 | -0.26% (inactive) | 2.33% (inactive) |
| C=CCN1C(=O)C2(C(C(=O)OCC)=C(N)Oc3c2c(=O)oc2ccccc32)c2ccccc21 (stereo not given) | 0% (inactive) | 61% (inactive) | 108% (inactive) | 98.2% (inactive) | -10.5% (inactive) | 109 | 98.2 | 0.27% (inactive) | 1.45% (inactive) |
| CN(C)[C@@H]1C(=O)C(C(N)=O)=C(O)[C@@]2(O)C(=O)C3=C(O)c4c(O)cccc4[C@@](C)(O)[C@H]3C[C@@H]12 | 2% (inactive) | 91% (inactive) | 102% (inactive) | 102% (inactive) | 11.8% (inactive) | 89.8 | 102 | 0.13% (inactive) | -2% (inactive) |
| CCCCn1c(O)c(C(C)=NC(Cc2c[nH]c3ccccc23)C(=O)OC)c(=O)[nH]c1=O (stereo not given) | 1% (inactive) | 91% (inactive) | 84.5% (inactive) | 96.5% (inactive) | 2.8% (inactive) | 93.7 | 96.5 | -4.93% (inactive) | -2.1% (inactive) |
| Cc1ccnc(-n2c(-c3ccco3)nc3ccccc3c2=O)c1 | 0% (inactive) | 105% (inactive) | 107% (inactive) | 99.8% (inactive) | 10.2% (inactive) | 89.6 | 99.8 | -2.47% (inactive) | 1.15% (inactive) |
| CC(=NCCCN1CCOCC1)c1c(O)n(-c2ccccc2C)c(=O)[nH]c1=O | 0% (inactive) | 100% (inactive) | 91.3% (inactive) | 92.2% (inactive) | 5.16% (inactive) | 87 | 92.2 | -0.14% (inactive) | -5% (inactive) |
| CN1CCN(c2c[nH]c(=O)[nH]c2=O)CC1 | 0% (inactive) | 110% (inactive) | 90.6% (inactive) | 96.7% (inactive) | 5.06% (inactive) | 91.6 | 96.7 | -7.53% (inactive) | -6.29% (inactive) |
| CN1[C@@H]2CC[C@H]1CC(OC(=O)C1C=Nc3ccccc31)C2 (stereo not given in full) | 4% (inactive) | 86% (inactive) | 82.4% (inactive) | 83.3% (inactive) | -14.3% (inactive) | 97.7 | 83.3 | 3.25% (inactive) | 0.5% (inactive) |
